For data set [1], the system named is Chlamydia trachomatis. In words: Bacteriostatic activity against Chlamydia trachomatis Serovar LGV-L2 infected in Hep2 cells assessed as reduction of inclusion size at 50 ug/ml treated at 8 hrs post infection and incubated for 16 hrs followed by compound washout and further incubated for 24 hrs by immunofluorescence staining based microscopic assay. Format: functional, organism-based. The gist of the method:
(§1)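 Medium was then removed, wells washed three times with Hanks' balanced salt solution, and compound-free medium added; incubation continued 24 h. Read-out by IFU re-infection and anti-MOMP immunofluorescence, as in the IFU protocol.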

The test system of data set [2] is Chlamydia trachomatis. Nature of the data set: Anti-chlamydial activity against Chlamydia trachomatis Serovar LGV-L2 infected in Hep2 cells assessed as reduction in chlamydial inclusion yield at 50 ug/ml treated at 8 hrs post infection and incubated for 16 hrs followed by compound washout and further incubated for 48 hrs by immunofluorescence staining based microscopic assay. Format: functional, organism-based.

The nature of data set [3]: Cytotoxicity against immortal human HaCaT cells assessed as reduction in cell viability at 50 ug/ml after 24 hrs by CCK-8 assay relative to control. It is filed as cell-based. To be noted: read-out: INH. The gist of the method:
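HeLa 229 and HaCaT cells in DMEM with 10% FBS and 1% penicillin/streptomycin, 37 °C, 5% CO2, seeded at 5000 cells/well. Next day treated with 50 μg/mL in triplicate, with matching DMSO controls. After 24 h, CCK-8 added for 2 h; corrected absorbance read at 450 nm.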
Background: Tetrazolium assays rely on reduction of a dye to a coloured formazan, in cell work by metabolically active cells.

Data set [4] has as its system Chlamydia trachomatis. Nature of the data set: Bacteriostatic activity against Chlamydia trachomatis Serovar LGV-L2 infected in Hep2 cells assessed as loss of inclusion morphology at 50 ug/ml treated at 8 hrs post infection and incubated for 16 hrs followed by compound washout and further incubated for 24 hrs by immunofluorescence staining based microscopic assay. It is filed as functional, organism-based. The method, boiled down:
as §1

Data set [5] is described as follows: Drug metabolism in human liver microsomes assessed as 1-[4-[(4-chlorophenyl)methyl]piperazin-1-yl]-2-methyl-2-[[5-(trifluoromethyl)-2-pyridyl]sulfonyl]propan-1-one formation at 1 ug/ml after 10 to 60 mins by LC-MS/MS analysis. It is filed as ADME, Microsome. For orientation: Liver microsomes are vesicles of endoplasmic reticulum, rich in cytochrome P450 enzymes.

The test system of the next data set is HEp-2. In words: Toxicity in human Hep2 cells infected with Chlamydia trachomatis Serovar LGV-L2 at 100 ug/ml treated at 8 hrs post-infection and 24 hrs later re-infecting fresh Hep2 cells monolayer with infected cells and measured at 24 hrs post re-infection by immunofluorescence staining based microscopy analysis. Format: cell-based.
Data set [6] deals with Chlamydia trachomatis. In words: Anti-chlamydial activity against Chlamydia trachomatis Serovar LGV-L2 infected in Hep2 cells assessed as reduction in chlamydial inclusion yield at 50 ug/ml treated at 8 hrs post infection and incubated for 16 hrs followed by compound washout and further incubated for 24 hrs by immunofluorescence staining based microscopic assay. It is filed as functional, organism-based. The method, boiled down:
as §1

The subject of data set [7] is Chlamydia trachomatis. Nature of the data set: Anti-chlamydial activity against Chlamydia trachomatis Serovar LGV-L2 infected in Hep2 cells assessed as reduction in chlamydial inclusion growth by measuring appearance of small and irregular inclusions at 50 ug/ml treated at 8 hrs post-infection and 24 hrs later re-infecting fresh Hep2 cells monolayer with infected cells and measured at 24 hrs post re-infection by immunofluorescence staining based microscopy analysis. It is filed as functional, organism-based. The gist of the method: (§2)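 HEp-2 cells in DMEM with 10% FBS, infected with C. trachomatis L2 at MOI 1. Compounds added 8 hpi in triplicate; DMSO stocks at 50 mg/mL. At 24 hpi lysates collected in sucrose storage medium, frozen at −80 °C, and used to infect fresh HEp-2 monolayers in 10-fold dilutions. After 24 h, stained with goat anti-MOMP and Alexa488 secondary. Inclusions counted in 15 fields at 20x; IFU = mean count per field corrected for dilution.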

Data set [8] has as its system Chlamydia trachomatis. Nature of the data set: Anti-chlamydial activity against Chlamydia trachomatis Serovar LGV-L2 infected in Hep2 cells assessed as reduction in chlamydial inclusion growth by measuring appearance of small and irregular inclusions at 50 to 100 ug/ml treated at 8 hrs post-infection and 24 hrs later re-infecting fresh Hep2 cells monolayer with infected cells and measured at 24 hrs post re-infection by immunofluorescence staining based microscopy analysis. It is filed as functional, organism-based. The gist of the method:
as §2

Data set [9] has as its system Chlamydia trachomatis. Nature of the data set: Anti-chlamydial activity against Chlamydia trachomatis Serovar LGV-L2 infected in Hep2 cells assessed as reduction in chlamydial growth by measuring decrease in inclusion forming units at 5.2 to 50 ug/ml treated at 8 hrs post-infection and 24 hrs later re-infecting fresh Hep2 cells monolayer with infected cells and measured at 24 hrs post re-infection by immunofluorescence staining based microscopy analysis. It is filed as functional, organism-based. The method, boiled down: as §2

Data set [10] concerns the target ATP-dependent Clp protease proteolytic subunit (Escherichia coli (strain K12)) (UniProt P0A6G7). Nature of the data set: Activation of recombinant Escherichia coli ClpP assessed as induction of casein degradation at 0.1 to 1 uM using FITC-labelled casein as substrate pretreated with enzyme for 30 mins followed by substrate addition and measured every 3 mins for 3 hrs in absence of AAA+ chaperone by fluorescence based tecan-plate reader assay. The method, boiled down: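 Recombinant C-terminal His6-tagged ClpP, expressed in a clpAPX-null E. coli strain and purified (mammalian ClpP without mitochondrial signal, codon-optimized). ClpP at 1 or 0.1 μM (E. coli), 1 μM (human, mouse) or 6 μM (chlamydial ClpP1 and ClpP2) preincubated with compound or DMSO, 30 min, 32 °C, in HEPES pH 7.6/KCl/MgCl2/DTT/glycerol buffer. 20 μM FITC-casein then added. Fluorescence (ex 490/em 525 nm) read every 3 min for 3 h. At least three runs on at least two protein preparations.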

In data set [11] the test system is Chlamydia trachomatis. Nature of the data set: Anti-chlamydial activity against Chlamydia trachomatis Serovar LGV-L2 infected in Hep2 cells assessed as reduction in chlamydial inclusion growth by measuring appearance of small and irregular inclusions at 12.5 ug/ml treated at 8 hrs post-infection and 24 hrs later re-infecting fresh Hep2 cells monolayer with infected cells and measured at 24 hrs post re-infection by immunofluorescence staining based microscopy analysis relative to control. It is filed as functional. To be noted: Serovar LGV-L2, HEp-2. The gist of the method: as §2

This is an account of results in ChEMBL document CHEMBL4342502, “Synthesis and Antichlamydial Activity of Molecules Based on Dysregulators of Cylindrical Proteases” (J Med Chem, 2020).

The source made the active and inactive calls. The rule behind the calls is not given here.

Sequence of ATP-dependent Clp protease proteolytic subunit (Escherichia coli (strain K12)) (P0A6G7 whole entry): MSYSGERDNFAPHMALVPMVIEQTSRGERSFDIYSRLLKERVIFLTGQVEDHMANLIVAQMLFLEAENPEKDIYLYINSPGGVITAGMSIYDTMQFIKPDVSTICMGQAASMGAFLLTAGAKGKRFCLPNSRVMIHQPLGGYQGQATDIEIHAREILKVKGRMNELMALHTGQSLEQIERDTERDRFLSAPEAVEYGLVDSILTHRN

Regarding `CC(C)(C(=O)N1CCN(Cc2ccc(Cl)cc2)CC1)S(=O)(=O)c1ccc(C(F)(F)F)cn1`, the inhibition result with Chlamydia trachomatis [1], with Chlamydia trachomatis [4], in the data set on Chlamydia trachomatis [7], in the data set on Chlamydia trachomatis [8] and with Chlamydia trachomatis [9] was “Active” each time. For the same molecule, the inhibition entry in the data set on Chlamydia trachomatis [2] and with Chlamydia trachomatis [6] was “inactive” each time. Moreover, in [3], the cytotoxicity at 24 h, 50 ug/ml turned out to be 50%. For the same molecule, the Drug metabolism entry in data set [5] was “Metabolite_Detected”. Also, the Activity result in the data set on HEp-2 is reported as “Non-Toxic”. Also, the result in data set [10] was Active. Moreover, in the data set with Chlamydia trachomatis [11], the inhibition at 12.5 µg/mL was 60%.

Usually inhibition stands for the change of the read-out against control, counted positive when it falls.
